The list is not random: actives were taken first. Their share in the collection is about 2.1%.
STK33 kinase inh = inhibitors of purified STK33 kinase, primary screen, biochemical, ADP-Glo luminescence, homogeneous, cell-free. AID 2661, 2010. MBP phosphorylation. 320,000 tested, 0.073% active. inhibition, % at 10 µM;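 active means inhibition at or above 25%, using the most active replicate where run in duplicate; inactive means inhibition below 25%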
MEKK3 PB1 HTS = modulators of MEKK3-MEK5 PB1 binding, primary screen, biochemical, wildtype MEKK3, multiplex bead flow cytometry, Alexa488-MEK5 | binding response (% of control), % at 10 µM | 290,000 tested, 1.4% active | bead-based flow cytometry, Alexa488-MEK5 binding to MEKK3; actives lie on both sides; 0 = blocked by unlabeled MEK5, 100 = vehicle | AID 1529, 2009;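 active means binding response more than 3 SD above or below the average of its plate-row segment, actives on both sides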;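 further: Alexa488 bead fluorescence after subtracting the streptavidin-only scavenger bead signal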
Target sequence (Q99759 whole entry, looked up): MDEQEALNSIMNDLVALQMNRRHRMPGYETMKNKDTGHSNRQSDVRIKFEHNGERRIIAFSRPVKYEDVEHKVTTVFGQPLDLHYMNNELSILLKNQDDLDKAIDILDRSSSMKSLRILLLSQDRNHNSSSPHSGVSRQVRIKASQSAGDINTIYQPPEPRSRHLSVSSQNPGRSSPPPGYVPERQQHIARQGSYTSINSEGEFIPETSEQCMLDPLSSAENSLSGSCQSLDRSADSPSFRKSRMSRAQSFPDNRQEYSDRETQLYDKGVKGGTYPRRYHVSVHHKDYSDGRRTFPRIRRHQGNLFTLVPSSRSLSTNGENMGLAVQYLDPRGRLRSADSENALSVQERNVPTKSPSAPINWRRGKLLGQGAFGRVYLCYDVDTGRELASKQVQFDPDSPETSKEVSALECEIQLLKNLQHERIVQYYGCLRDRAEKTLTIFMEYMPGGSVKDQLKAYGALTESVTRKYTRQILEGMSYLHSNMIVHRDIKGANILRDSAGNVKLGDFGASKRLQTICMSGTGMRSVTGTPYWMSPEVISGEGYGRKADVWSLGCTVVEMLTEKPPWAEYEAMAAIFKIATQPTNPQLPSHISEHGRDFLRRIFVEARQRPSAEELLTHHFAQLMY
GSK3B inh = human GSK3beta kinase inhibitors, primary screen, biochemical, cell-free homogeneous, HTS; activity score (negative = inhibition), % at 10 µM; GST-GSK3beta kinase, ADP-Glo luminescence, 60 min; active compounds read low; 300,000 tested, 0.038% active; Glycogen synthase kinase-3 beta (Homo sapiens), P49841; AID 2097, 2009;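 active means more than half of replicate wells score below -50%, meaning over 50% inhibition versus plate controls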
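test system = GST-tagged human GSK3beta kinase, cell-free | reagent = 25 µM ATP with peptide substrate | dosing = one dose of 10 µM per compound | schedule = 60 min reaction, RT | detection = luminescent ADP-Glo measurement of ADP formed | control set = DMSO neutral wells and GW8510 at 20 µM as positive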
MEKK2wt PB1 HTS = modulators of MEK5 binding to wildtype MEKK2, primary screen, biochemical, multiplex bead flow cytometry, Alexa488-MEK5; Mitogen-activated protein kinase kinase kinase 2 (Homo sapiens), Q9Y2U5; Alexa488-MEK5 binding to MEKK2 WT; actives lie on both sides; binding response (% of control), % at 10 µM; 290,000 tested, 1.1% active; AID 1531, 2009; in the data active means binding response below about 67% or above about 130%
GSK3 alpha inh = blockers of GSK3A enzyme activity – biochemical, luminescence, cell-free homogeneous, HTS, primary screen | GSK-3 alpha kinase, ADP-Glo luminescence, 60 min | inhibition, % at 10 µM | 320,000 tested, 0.1% active;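 active means more than half of replicates show inhibition above 20%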;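 further: GST-tagged GSK-3 alpha with peptide substrate and 25 µM ATP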
MEKK2mut PB1 HTS = MEK5 binding signal on mutant MEKK2 PB1, primary screen, biochemical, multiplex bead flow cytometry, Alexa488-MEK5; Alexa488-MEK5 binding to MEKK2 mutant; percent response, % at 10 µM; 290,000 tested, 0.35% active; AID 1530, 2009; in the data active means percent response above about 24%, passing the limit was not always enough
MEKK2wt confirm = modulators of MEK5 binding to wildtype MEKK2, confirmation, biochemical, single concentration, multiplex bead flow cytometry; shares compounds with MEKK3 PB1 HTS; Alexa488-MEK5 binding to MEKK2 WT; actives lie on both sides; binding response (% of control), % at 10 µM; 5,900 tested, 2.4% active; in the data active means binding response below about 16% or above about 210%; inactive means in between
MEKK2mut-MEK5 = mutant MEKK2 PB1-MEK5 binding signal retest – biochemical, single concentration, multiplex bead flow cytometry, confirmation. shares compounds with MEKK3 PB1 HTS. Alexa488-MEK5 binding to MEKK2 mutant. percent response, % at 10 µM. 5,900 tested, 2% active; in the data active means percent response mostly above about 71%, no sharp cut-off; inactive means mostly below about 38%;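 further: higher means compound restores mutant binding toward wildtype level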
MEKK3-MEK5 inh = MEKK3 wild-type PB1 binding to MEK5, inhibitors, confirmation, biochemical, bead multiplex flow cytometry, single concentration, wildtype | shares compounds with MEKK3 PB1 HTS | Alexa488-MEK5 binding to MEKK3; active compounds read low | binding response (% of control), % at 10 µM | 5,900 tested, 1.8% active;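 active means binding response below 72% of control, or above a set upper limit, though filed actives all read lower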;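 further: lower values mean stronger disruption of MEK5 binding to MEKK3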
Hits are given with their value; n = inactive; x = not tested or not shown; [ ] = dose if it differs, or a comment.

SMILES	STK33 kinase inh	MEKK3 PB1 HTS	GSK3B inh	MEKK2wt PB1 HTS	GSK3 alpha inh	MEKK2mut PB1 HTS	MEKK2wt confirm	MEKK2mut-MEK5	MEKK3-MEK5 inh
Cc1nnc(SCSc2nnc(C)s2)s1	n	n	n	n	n	n	x	x	x
COCc1cc(N2CCOCC2)nc(-c2ccccc2)n1	n	n	n	n	n	n	x	x	x
O=C(CSc1nc2ccccc2s1)N1N=C(c2cccs2)CC1c1ccc(F)cc1 (stereo not given)	n	73[inhibitor]	n	n	n	n	n	n	n
CCOc1ccc(N(C(=O)Nc2ccccc2)C2=NCCC2)cc1	n	n	n	n	n	n	x	x	x
C=CCN(CC(=O)NC1CCS(=O)(=O)C1)S(=O)(=O)c1ccccc1C(F)(F)F (stereo not given)	n	n	n	n	n	n	x	x	x
Cc1cccc(C)c1NC(=O)CN(C)C(=O)c1ccc(COc2ccccc2)cc1	n	n	n	n	n	n	x	x	x
Cc1ccc(S(=O)(=O)Nn2c(O)c(C=C3N=c4ccccc4=N3)sc2=S)cc1	n	n	n	n	n	n	x	x	x
CN(C)C(=O)CSc1nnc(Cc2ccccc2)n1CC1CCCO1 (stereo not given)	n	n	n	n	n	n	x	x	x
Cc1ccc(CSc2nc3ccsc3c(=O)n2Cc2ccccn2)cc1	x	139	n	n	x	n	n	n	n
CN(C)S(=O)(=O)N1CCN(CC(O)COc2ccc3cc(Br)ccc3c2)CC1 (stereo not given)	n	n	n	134	n	n	n	n	n
Fc1ccc(CSc2ccc(-c3ccc4c(c3)OCO4)nn2)cc1	n	135.0	n	n	n	n	n	n	n
Cn1ccnc1Sc1cc(NCCCO)c([N+](=O)[O-])c2nonc12	n	132.0	n	n	n	n	n	n	n
COc1ccc(C(OC(=O)c2ccco2)C(=O)NC(C)(C)C)cc1 (stereo not given)	x	139	n	n	n	n	n	n	n
CN1CCN(CC/C=C2/c3ccccc3Sc3ccc(S(=O)(=O)N(C)C)cc32)CC1	n	n	n	143.0	n	n	n	n	n
COc1ccc(CNCCc2ccc(Cl)cc2)cc1OCc1ccccc1	n	2.0[inhibitor]	n	2.0[inhibitor]	n	n	n	n	n
O=S(=O)(c1ccc(C(F)(F)F)cc1)N1CCCN(c2ccc(C(F)(F)F)cn2)CC1	n	47[inhibitor]	n	46[inhibitor]	n	n	n	n	n
CCc1nnc(NC(=O)C2=CCN(S(=O)(=O)c3ccc(F)cc3)CC2)s1	n	n	n	n	n	n	x	x	x
CCN(CC)CCOc1ccc(/C(=C(/Cl)c2ccccc2)c2ccccc2)cc1	n	n	n	179.0	n	26.0	n	n	n

High-throughput results from PubChem BioAssay.
